Data from PubChem BioAssay.
Inconclusive results are not listed.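 How the source made its calls, unless noted: active means viability at or below 27.92% in each of two runs, the all-compound median minus 4 SD; inconclusive means no clear call, values can overlap the other calls; inactive means the rest.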

Assays:
[1] = OD615 S. cerevisiae growth inhibition, permissive medium, pilot counter-assay, permissive growth control for S. cerevisiae lifespan shortening project (AID 705;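 active means growth inhibition above 25% in both replicates, a cutoff set 3 SD above the mean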); conditions: OD615, 24 h, at 10 µM, hits give high values
How it was run: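 Material: engineered DeaD yeast; compound dosing: one dose 10 µM, DMSO 0.25% final; measure: yeast growth inhibition indicated by reduced 24 h OD615; detection: OD615 turbidity read; incubation: cells pre-grown 4 h, then 24 h compound exposure, 30 °C humidified; medium: permissive synthetic complete medium with raffinose and galactose carbon sources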

[2] = Restrictive medium S. cerevisiae growth inhibition, OD615, pilot screen of yeast lifespan reduction project, restrictive growth control (AID 706;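 active means growth inhibition above a set limit, 3 SD over mean compound inhibition, in both replicates, cut at about 43% in these data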;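 further: modified DeaD lifespan yeast strain shifted to restrictive glucose medium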); conditions: OD615, 48 h, at 10 µM, hits give high values
How it was run: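 material = engineered S. cerevisiae DeaD strain | medium = glucose-based CSMM-D restrictive medium | times = 4 h pre-incubation, 48 h exposure at 30 °C | technique = OD615 absorbance reading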

[3] = viability gain of MRP-1-high H69AR cells under doxorubicin, pilot screen, MRP-1 activator project, CellTiter-Glo, duplicate (AID 807;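 active means viability increase at or above a cutoff of the median across tested compounds plus 3 SD, cut at about 8.5% in these data, passing the limit was not always enough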;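 further: compound pretreatment 18-22 h then 72 h combined with doxorubicin; 0% = doxorubicin alone and 100% = vehicle without doxorubicin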); conditions: H69AR viability with doxorubicin, CellTiter-Glo luminescence; at 10 µM; hits give high values
[4] = growth suppression of beta-catenin knockout HCT116, pilot screen, human colon tumor cells (AID 823;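 active means cell viability at or below a set limit in both duplicate runs, the limit being the all-compound median minus 4 SD, cut at about 23% in these data, passing the limit was not always enough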;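 further: 0% = wells killed by 20 µM Hyamine and 100% = untreated DMSO cell wells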); conditions: CellTiter-Glo, 60 h, at 10 µM, hits give low values
[5] = growth suppression of PTEN-deleted HCT116, pilot screen, cell-based, HCT116 clonal line, CellTiter-Glo (AID 824); conditions: 60 h, at 10 µM, hits give low values;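 further: 0% = 20 µM Hyamine control and 100% = vehicle cell control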
[6] = inhibitors of the yeast RAM network, pilot screen, dse1pr::URA3 reporter, 5-FOA selection (AID 869;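 active means inhibition over a set limit, the all-compound mean plus 3 SD, in both replicate runs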;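 further: 0% = DMSO wells with no growth and 100% = 10 µM 1-NA-PP1 with full growth; RAM network block rescues cells from 5-FOA so hits raise OD615 growth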); conditions: S. cerevisiae dse1pr::URA3 5-FOA growth, OD615, 2 d; at 10 µM; hits give high values; strain carries analog-sensitive mutant Cbk1 kinase
[7] = RAM signaling pathway blockade in yeast – S. cerevisiae, Pdr1DBD-CYC8 efflux-inhibited sensitized strain, primary screen (AID 1298;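 active means RAM network inhibition above 8.4% in each of two replicates, 3 SD over the compound average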;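 further: 0% = DMSO untreated cells without growth and 100% = 10 µM 1-NA-PP1 full growth; higher means more yeast growth rescued from 5-FOA killing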); conditions: S. cerevisiae cbk1-as DSE1-URA3 strain, 5-FOA growth OD615, 2 d; at 50 µM; hits give high values

CCN(CCNC(=O)C1CCCN(S(=O)(=O)c2cnc[nH]2)C1)c1ccccc1 (stereo not drawn)
inactive: growth inhibition [1] -0.145% | growth inhibition [2] -6.85% | viability increase [3] -0.77% | viability [4] 106% | viability [5] 101% | inhibition [6] 0.775% | RAM network inhibition [7] 3.46%

NC(=O)c1oc2ccccc2c1NC(=O)CCc1ccccc1
inactive: growth inhibition [1] 1.12% | growth inhibition [2] 2.84% | viability increase [3] -2.96% | viability [4] 96.8% | viability [5] 97.2% | inhibition [6] 0.36% | RAM network inhibition [7] 3.76%

COc1ccc(N(CC(=O)N2CCN(C)CC2)S(C)(=O)=O)cc1OC
inactive: growth inhibition [1] -12% | growth inhibition [2] -9.76% | viability increase [3] -0.37% | viability [4] 90.8% | viability [5] 97.5% | inhibition [6] 0.64% | RAM network inhibition [7] 6.2%

CCOC(=O)C1=C(C)NC(=O)NC1c1ccc(OCC(=O)Nc2ccccc2)c(OC)c1 (stereo not drawn)
inactive: growth inhibition [1] -2.03% | growth inhibition [2] -26% | viability increase [3] -1.88% | viability [4] 102% | viability [5] 95% | inhibition [6] 2.01% | RAM network inhibition [7] 0.32%

O=C(C1CCC(CNc2c(N3CCCCC3)c(=O)c2=O)CC1)N1CCN(c2ccccn2)CC1 (stereo not drawn)
inactive: growth inhibition [1] -4.55% | growth inhibition [2] -1.08% | viability increase [3] -0.36% | viability [4] 102% | viability [5] 99.1% | inhibition [6] -0.5% | RAM network inhibition [7] 4.92%

COc1ccccc1-c1c(C)nn2c(NCCN3CCCC3)cc(C)nc12
inactive: growth inhibition [1] -3.48% | growth inhibition [2] 0.235% | viability increase [3] -1.54% | viability [4] 87.1% | viability [5] 92.6% | inhibition [6] 0.815% | RAM network inhibition [7] 2.33%

COc1ccc(Cn2c(=O)[nH]c3cc(C(=O)N4CCN(Cc5ccccc5)CC4)ccc3c2=O)cc1
inactive: growth inhibition [1] 1.4% | growth inhibition [2] -4.04% | viability increase [3] 1.49% | viability [4] 36.3% | viability [5] 49.7% | inhibition [6] 0.835% | RAM network inhibition [7] 1.57%

CC(=O)c1cccc(NC(=O)C2CCN(S(=O)(=O)c3ccc(F)cc3)CC2)c1
inactive: growth inhibition [1] -6.23% | growth inhibition [2] 1.16% | viability increase [3] -2.82% | viability [4] 92% | viability [5] 93.5% | inhibition [6] 3.66% | RAM network inhibition [7] 5.67%

CCOC(=O)c1[nH]c(C)c(C(=O)NCCN2CCOCC2)c1C
inactive: growth inhibition [1] -3.9% | growth inhibition [2] -8.41% | viability increase [3] -1.39% | viability [4] 103% | viability [5] 97.7% | inhibition [6] 0.85% | RAM network inhibition [7] -0.87%

Cc1ccc(C)n1-n1c(C)nc2scc(-c3cccs3)c2c1=O
inactive: growth inhibition [1] -13.1% | growth inhibition [2] 1.95% | viability increase [3] -3.42% | viability [4] 72.1% | viability [5] 71.6% | inhibition [6] 0.72% | RAM network inhibition [7] 2.2%

CCOc1ccccc1-c1nc(C(N)=O)c2[nH]c(=O)n(-c3ccc(F)cc3)c2n1
inactive: growth inhibition [1] -8.26% | growth inhibition [2] -0.005% | viability increase [3] -4.08% | viability [4] 90.2% | viability [5] 83.9% | inhibition [6] 0.93% | RAM network inhibition [7] -0.71%

S=c1[nH]nc(-c2ccncc2)n1Cc1ccccc1
inactive: growth inhibition [1] -4.1% | growth inhibition [2] -9.11% | viability increase [3] -1.9% | viability [4] 100% | viability [5] 93.7% | inhibition [6] 0.265% | RAM network inhibition [7] 1.95%

O=c1c2cnn(-c3ccccc3)c2ncn1Cc1ccccc1F
inactive: growth inhibition [1] -1.06% | growth inhibition [2] 9.05% | viability increase [3] -0.65% | viability [4] 93% | viability [5] 88.6% | inhibition [6] -0.06% | RAM network inhibition [7] 4.95%

CCOC(=O)c1cnc2ccc(Br)cc2c1NCC(C)O (stereo not drawn)
inactive: growth inhibition [1] -11.9% | growth inhibition [2] -9.36% | viability increase [3] -4.28% | viability [4] 91.4% | viability [5] 89.2% | inhibition [6] 1.19% | RAM network inhibition [7] 2.79%
